Results: the RNAGym collection of RNA variant scans (doi:10.1126/science.aae0568)
Variants at the floor of the assay were thinned out.

B1: tRNA (parent)
chain: GUUCCGUUGGCGUAAUGGUAACGCGUCUCCCUCCUAAGGAGAAGACUGCGGGUUCGAGUCCCGUACGGAACG

Variants of: B1
Test: yeast fitness relative to wild type (ratio to wild type); higher = fitter; tRNA-Arg(CCU), competitive growth, 37 C, YPD
Summary of the method: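 Genotype frequency changes were the basis for Darwinian fitness relative to wild type. The frequencies came from 100-nucleotide paired-end sequencing of gene amplicons from the start population and each end population of pooled yeast strains with tRNA-Arg(CCU) gene variants at the native locus. Competition ran in YPD at 37°C for 24 hours in six replicates, genotypes needed ≥ 100 starting reads, and estimates < 0.5 were set to 0.5.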

| Variant | yeast fitness |
| --- | --- |
| U13C A15G A21G U47G A65C | ≤ 0.5 |
| U13C C22G | 0.709 |
| U13C C22A | 0.791 |
| U13A U28G G50C A57U C62A | 0.931 |
| U13A G52A C55U | ≤ 0.5 |
| G12C C33G G44C A69C | ≤ 0.5 |
| U13C A14C U16C U64C A65C | ≤ 0.5 |
| U13A A40G A42G A57C C66U | 0.522 |
| G12C G50U | 0.836 |
| G12C G50A | 0.736 |
| U13A C33A A36U A70C | 0.518 |
| U13A A43G A45G G50C C60A A69C | 0.534 |
| U13A G25C | 1.04 |
| G12C U32G C33G | 0.543 |
| U13C A57U C62U | ≤ 0.5 |
| U13A A14U C24G U28G C31U C66U | ≤ 0.5 |
| G12C U47C | 0.958 |
| U13A C24U U59C G67A | ≤ 0.5 |
| U13A G23C C27G U53C | ≤ 0.5 |
| U13A A15G U47A U64G | ≤ 0.5 |
| U13C A20C A21C C46G | ≤ 0.5 |
| U13A C34U A36G | ≤ 0.5 |
| U13A C27A C61U C66U | ≤ 0.5 |
| U13A C22G C31G C61A | 0.512 |

| Variant | yeast fitness |
| --- | --- |
| G12C U13C A20C C24G G39C | ≤ 0.5 |
| U13A U47A C60A A69C | 0.525 |
| U13A U32A A37U | ≤ 0.5 |
| G12C C55G C66U | ≤ 0.5 |
| G12C U26A U35A | ≤ 0.5 |
| G12C C61U C66U A70C | ≤ 0.5 |
| U13A G67C | 0.945 |
| U13A A14C U19C U32A G63C | 0.64 |
| U13A U28A C30G C46U G56C | ≤ 0.5 |
| U13A A14C C22A U54C | ≤ 0.5 |
| G12C U28C U35A G38A C46G C62U | ≤ 0.5 |
| U13A A40G U47G G63C | 0.535 |
| U13A A57U U64G A65G | ≤ 0.5 |
| U13A U28A U47G | 0.528 |
| U13A C24A A45U G50A G56A | ≤ 0.5 |
| G12C G25C A69U | ≤ 0.5 |
| G12C U32G C49G C55A | ≤ 0.5 |
| U13A C22G U59G A65U | ≤ 0.5 |
| G12C G58C C60A A65C | ≤ 0.5 |
| U13A G23C C27G U53C C61A G68A | 0.584 |
| U13A G56A | 0.927 |
| U13A A36G G56A | 0.679 |
| U13A A15C C46U | 0.612 |
| U13A U16A A43C | 0.564 |

| Variant | yeast fitness |
| --- | --- |
| U13C A37G C49G C55U G56C G68A | ≤ 0.5 |
| U13A C27U C31U | 0.673 |
| U13A A15G C22G C24U G44A U53G | ≤ 0.5 |
| U13A A14U C27G C46G | 0.553 |
| U13A G50U G68C | 0.515 |
| U13A C29U | 0.786 |
| U13C A36U C62U G63C A70C | ≤ 0.5 |
| U13A G18C A36G G41C C55U | 0.55 |
| U13A C27G A42U | 0.671 |
| U13A G63A | 0.853 |
| G12C C31G C33G G48A | 0.642 |
| U13C C24G G67C | ≤ 0.5 |
| U13A C34G A45C A57C | ≤ 0.5 |
| U13A C22G C24A C46G C55U | 0.551 |
| G12C C62U A69U | 0.651 |
| U13A C49U A65C | 0.624 |
| U13A A42U A70G | 0.745 |
| U13A A20G | 0.888 |
| U13A A20C | 0.715 |
| U13A C22A A36U | ≤ 0.5 |
| U13A C46U U64C A69U | ≤ 0.5 |
| U13A G48A | 1.03 |
| U13C A36C U47C G67U | ≤ 0.5 |
| U13A G23C C27G C61A C62U | ≤ 0.5 |

| Variant | yeast fitness |
| --- | --- |
| U13A G41A G67A | 0.546 |
| G12C U16A C60G C61U | ≤ 0.5 |
| U13A C22G C24A C46G C55U C61A | ≤ 0.5 |
| G12C U19A | 0.742 |
| G12C G48A C66U | 0.784 |
| U13A A15G C27U C62A G63A A70C | ≤ 0.5 |
| U13C C24G C49G | ≤ 0.5 |
| G12C C33G G44C U54A | ≤ 0.5 |
| U13A A42U C66U | 0.704 |
| U13C C22G C27A G51C | ≤ 0.5 |
| U13A G23C U32G G58C C61A A65U | ≤ 0.5 |
| U13A A42C C66U | 0.76 |
| U13C A15G G39A | 0.593 |
| U13A A57U | 0.681 |
| U13A A15G A65G | 0.877 |
| G12C G23C G50A C55A | ≤ 0.5 |
| U13C A20G C31U | 0.777 |
| G12C C34U G44A G52A C55U | ≤ 0.5 |
| U13A A40C A69G | 0.629 |
| U13C A14C A45U C66U | ≤ 0.5 |
| U13A G50C A70U | ≤ 0.5 |
| U13C A15G | 0.903 |
| U13C A20G G39A G48C | ≤ 0.5 |
| U13A C24U U35A A43C G50C | ≤ 0.5 |

| Variant | yeast fitness |
| --- | --- |
| U13A C30U A45C | 0.611 |
| G12C G17C C22A A42C | ≤ 0.5 |
| G12C U32C A37C A45G A57C | ≤ 0.5 |
| U13A C27A A36G A42C | ≤ 0.5 |
| U13A U28A C31U G39A A57G | ≤ 0.5 |
| U13A C30A C31U A43C | 0.942 |
| G12C C31G A65C | ≤ 0.5 |
| G12C U59G | 0.79 |
| U13A U53A C61U | ≤ 0.5 |
| G12C G68A | 0.945 |
| G12C U19A C27G A65C G68A | ≤ 0.5 |
| U13C C22G G68C | 0.542 |
| U13C C22G G68U | ≤ 0.5 |
| U13A C49A | 0.654 |
| U13A C49U | 1.02 |
| G12C U16C A42C C49U | 0.594 |
| G12C U28A | 1.04 |
| G12C U28C C30U C66A | ≤ 0.5 |
| G12C U13A G38A | 0.576 |
| U13A C22A C29A G41C G50C | ≤ 0.5 |
| G12C G38A A40G A42C | ≤ 0.5 |
| G12C G18C | 0.55 |
| U13A A43U G50A U54G G68C | ≤ 0.5 |
| U13A C30G | 0.584 |

| Variant | yeast fitness |
| --- | --- |
| U13A C30U | 0.802 |
| U13C A43U G56A | 0.797 |
| U13A C22A C46U | 0.633 |
| U13A C22U A37G | 0.533 |
| U13A C66U G68C | 0.51 |
| U13A C27G C34G G48C | ≤ 0.5 |
| U13A G23C C49A U64G | ≤ 0.5 |
| U13A G23A A36C G38A C61G | ≤ 0.5 |
| U13A C27G | 0.621 |
| U13C A15U G23A C33A A42G G56A | ≤ 0.5 |
| U13A C46G G63C C66A | ≤ 0.5 |
| U13C C22A U32A A36G A43U | ≤ 0.5 |
| U13C A36C A43C C60A | 0.566 |
| U13C A15U C46A C66U | ≤ 0.5 |
| U13A C22A A36U A65G | ≤ 0.5 |
| U13A G23C A37C G38A | 0.554 |
| U13A G48C C55G C66A | 0.584 |
| U13A U53A | 0.59 |
| G12C U13A U16G C24G A69U | ≤ 0.5 |
| G12C U59C A69C | 0.665 |
| U13A C30U G39C C55G | 0.545 |
| U13A G50C U59A | 0.594 |
| G12U C33U C34G | ≤ 0.5 |
| G12C U13C C22U A43C G68C | ≤ 0.5 |

| Variant | yeast fitness |
| --- | --- |
| G12C U26C A37G | ≤ 0.5 |
| G12C U13C A40U G58C | ≤ 0.5 |
| U13A A20G G41A G51C G67C | ≤ 0.5 |
| U13C A14G C24G G52A C55G A69U | ≤ 0.5 |
| G12C C34U C49U A57G | ≤ 0.5 |
| U13A C31U C49U C66A G67A | ≤ 0.5 |
| U13A A43C A57C A70U | 0.551 |
| U13A A40C U53A | 0.53 |
| G12C U13C U16A C29G G44C C49G A57C | ≤ 0.5 |
| U13A A20C A40U | ≤ 0.5 |
| G12C G56A | 0.838 |
| G12C G56C | 0.694 |
| U13A C24A A45C | ≤ 0.5 |
| U13A C27G U59C | ≤ 0.5 |
| U13C A20C A40G | ≤ 0.5 |
| G12C G18C U54C | ≤ 0.5 |
| U13A A37U | 0.63 |
| U13A G41A | 0.714 |
| U13C A14U U32C | 0.53 |
| U13A A15G C27U A57G | ≤ 0.5 |
| U13A C24G U28A C30U C31G G41C G56A A57C | ≤ 0.5 |
| U13C C24G C30A U47C | ≤ 0.5 |
| U13A C29U C31U G50C | 0.508 |
